System: Radical scavenging activity
Assay: Antioxidant activity assessed as ability to scavenge hydroxyl radicals by ABTS competition assay
Format: functional
Procedure, shortened: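 Hydroxyl radical scavenging in ethanolic medium by ABTS competition. Hydroxyl radicals oxidize ABTS to the stable ABTS•+ cation radical, read by absorbance at 405 nm. IC50 is the compound concentration giving a 50% reduction in ABTS•+.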

Row | IC50 | Structure (SMILES)
1 | > 10000 µM | COc1ccc(OC)c(CCCCCCCCCCCCCCCO)c1
2 | 600 µM | Cc1c(C)c2c(c(C)c1O)CCC(C)(C(=O)O)O2 (configuration not stated) [TROLOX]

From ChEMBL document CHEMBL1145350, “Solid-phase synthesis of quinol fatty alcohols, design of N/O-substituted quinol fatty alcohols and comparative activities on axonal growth” (Bioorg Med Chem Lett, 2006)
